Experimental data published in ChEMBL document CHEMBL3425408, “Design, synthesis, in vitro, and in vivo anticancer and antiangiogenic activity of novel 3-arylaminobenzofuran derivatives targeting the colchicine site on tubulin” (J Med Chem, 2015).
Active and inactive are the calls of the source. The calls are words filed in the database; no cut-off is given here.

What was measured:
HeLa [1] = experiment: Induction of apoptosis in human HeLa cells assessed as increase in ROS production at 100 to […] after 24 to 48 hrs by H2-DCFDA based flow cytometry; assay type: functional, cell-based
Procedure, shortened: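 HeLa cells treated 24 or 48 h, then loaded with H2-DCFDA. ROS measured by flow cytometry. Three independent experiments.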

MCF7 = experiment: Antiproliferative activity against human MCF7 cells after 72 hrs by (3-(4,5-dimethylthiazol-2-yl)-2,5-diphenyltetrazolium bromide test; assay type: functional, cell-based; conditions: MCF7, 72 h
HeLa [2] = experiment: Antiproliferative activity against human HeLa cells after 72 hrs by (3-(4,5-dimethylthiazol-2-yl)-2,5-diphenyltetrazolium bromide test; assay type: functional, cell-based
HeLa [3] = experiment: Induction of cell cycle arrest in human HeLa cells assessed as increase in cyclin B expression at 250 nM after 24 hrs by Western blot analysis; assay type: functional, cell-based
Procedure, shortened: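 HeLa cells treated 24 or 48 h. Lysates cleared at 15000g, and 10 μg protein run on 7.5–15% SDS-PAGE and blotted to PVDF. Membranes blocked in 5% BSA and probed for cyclin B, p-cdc2 Tyr15 and cdc25c, then detected with peroxidase secondary and ECL. Blots stripped and reprobed for β-actin as loading control.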

HeLa [4] = experiment: Induction of apoptosis in human HeLa cells assessed as accumulation of annexin-V positive cells after 24 to 48 hrs by annexin-V-FITC/PI based flow cytometry; assay type: functional, cell-based
Procedure, shortened: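 HeLa cells treated 24 or 48 h, then double-stained with annexin V-FITC and PI. Surface phosphatidylserine exposure measured by flow cytometry.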

PBL = experiment: Cytotoxicity against human resting PBL cells after 72 hrs by MTT assay; assay type: cell-based
Procedure, shortened: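 Resting PBLs from healthy donors separated on a Lymphoprep gradient and incubated overnight in RPMI-1640 with 10% FBS. Nonadherent cells resuspended at 5 × 10^5 cells/mL without PHA and exposed to compound for 72 h. Viability read by MTT. […] Three experiments.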

Tubulin (Bos taurus) = Tubulin (Bos taurus) (UniProt Q6B856+Q862L2+Q862F3); experiment: Displacement of [3H]colchicine from bovine brain tubulin at 5 uM after 20 mins by scintillation counting analysis
Procedure, shortened: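 Reaction mixtures held 1 μM tubulin, 5 μM [3H]colchicine and 5 μM test compound. Inhibition of radiolabelled colchicine binding was reported as percent inhibition.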

HeLa [5] = experiment: Induction of cell cycle arrest in human HeLa cells assessed as cell arrest at G2/M phase after 24 hrs by propidium iodide based flow cytometric analysis; assay type: functional
Procedure, shortened: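 HeLa or Jurkat cells (5 × 10^5) treated 24 h. Cells fixed in ice-cold 70% ethanol, lysed with RNase A and 0.1% Triton X-100, and stained with propidium iodide. DNA content analyzed by flow cytometry to give cell-cycle phase distribution.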

HUVEC [6] = experiment: Antivascular activity in HUVEC assessed as inhibition of endothelial cell migration to tumor site at 25 nM after 6 hrs by wound-healing assay; assay type: functional, cell-based; conditions: Homo sapiens
Procedure, shortened: (§1)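 Scratch assay: confluent HUVEC monolayer on 0.1% collagen I wounded with a pipette tip and washed with PBS. Cells treated with compound and photographed at set times. Wound width measured in four areas and compared with the initial width to give gap closure. Three independent experiments.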

HUVEC [7] = experiment: Antivascular activity in HUVEC assessed as distruption of capillary like tube formation at 5 to 25 nM after 1 hr by matrigel assay; assay type: functional, cell-based; conditions: Homo sapiens
Procedure, shortened: (§2)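 Tube-disruption assay: HUVECs (passages 1–6) plated on gelled Matrigel and allowed 6 h to form capillary-like networks. Compound then added to the preformed networks for 1 or 3 h. Five fields per well photographed. Area covered, total network length, mesh number and branching points measured as percent change from complete-medium controls. Three independent experiments.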

Mus musculus [8] = experiment: In vivo antitumor activity against mouse BNL 1ME A.7R.1 cells allografted in Balb/c mouse assessed as reduction in tumor growth at 5 mg/kg, ip up to 8 days relative to vehicle treated control; assay type: functional, organism-based; design: dose 5 mg/kg
Procedure, shortened: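 Male Balb/c mice, 8 weeks old, received 10^7 BNL 1ME A.7R.1 cells in 200 μL PBS subcutaneously in the dorsal region. Mice were randomised into groups of 5 and dosed ip daily from day 2. Vehicle was 0.9% NaCl with 5% PEG 400 and 0.5% Tween 80, at 7 μL/g. Tumours were measured daily by caliper for 7 days; V = AB²/2.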

[9] = Antivascular activity in mouse B16-BL6 cells allografted in C57/BL6 mouse assessed as reduction blood vessel formation in tumor measured at 30 mg/kg, ip after 24 hrs; assay type: functional; conditions: route intraperitoneal
Procedure, shortened: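 C57BL/6 mice (6 weeks old) given 10^5 BL6-B16 melanoma cells s.c. in the dorsolateral flank in PBS. At 300 mm3 tumor volume, single i.p. dose of 30 mg/kg in DMSO. Tumors harvested 24 h later, frozen in OCT and cut into 4–5 μm sections. CD31-positive vessels counted in 5 fields per section (40× objective). Five mice per group.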

Chorioallantoic membrane [10] = experiment: Induction of blood vessel formation in chick embryo chorioallantoic membrane (CAM) at 100 pmol/egg; assay type: functional, tissue-based; conditions: Gallus gallus
Mus musculus [11] = experiment: In vivo antitumor activity against mouse BNL 1ME A.7R.1 cells allografted in Balb/c mouse assessed as reduction in tumor growth at 10 mg/kg, ip up to 8 days relative to vehicle treated control; assay type: functional, organism-based; design: dose 10 mg/kg
Procedure, shortened: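 Male Balb/c mice (8 weeks old) implanted s.c. in the dorsal region with 10^7 BNL 1ME A.7R.1 cells in PBS. Dosed i.p. daily from the second day at 5 or 10 mg/kg, in vehicle of 0.9% NaCl with 5% PEG 400 and 0.5% Tween 80 (7 μL/g). Tumors measured daily with calipers for 7 days, volume = AB²/2. Five mice per group.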

HUVEC [12] = experiment: Cytotoxicity against HUVEC cells at 5 to 25 nM; assay type: cell-based; conditions: human, 0.025 µM
Chorioallantoic membrane [13] = experiment: Antivascular activity in chick embryo chorioallantoic membrane (CAM) assessed as inhibition of FGF-induced blood vessel formation at 1 pmol/egg by microscopically measured on day 11; assay type: functional, tissue-based; conditions: Gallus gallus
Procedure, shortened: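 CAM assay: alginate sponges carrying FGF plus compound (0.1–1.0 pmol per pellet) grafted onto the CAM of fertilized chicken eggs on day 11 of development. Blood vessels converging toward the implant counted under a stereomicroscope at 5× after 72 h (day 14). At least six eggs per group.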

HUVEC [14] = experiment: Antivascular activity in HUVEC assessed as inhibition of endothelial cell migration to tumor site at 5 nM after 24 hrs by wound-healing assay; assay type: functional, cell-based; conditions: Homo sapiens; procedure, shortened: as §1
HUVEC [15] = experiment: Antivascular activity in HUVEC assessed as distruption of capillary like tube formation at 5 to 25 nM after 3 hrs by matrigel assay; assay type: functional, cell-based; conditions: Homo sapiens; procedure, shortened: as §2

Structure (SMILES) | Activity (HeLa [1]) | IC50 (MCF7) | IC50 (HeLa [2]) | Activity (HeLa [3]) | Activity (HeLa [4]) | IC50 (PBL) | inhibition (Tubulin (Bos taurus)) | Activity (HeLa [5]) | Activity (HUVEC [6]) | Activity (HUVEC [7]) | Activity (Mus musculus [8]) | inhibition in vivo at 30 mg/kg [9] | Activity (Chorioallantoic membrane [10]) | Activity (Mus musculus [11]) | Activity (HUVEC [12]) | inhibition (Chorioallantoic membrane [13]) | Activity (HUVEC [14]) | Activity (HUVEC [15])
CCOC(=O)c1oc2cc(OC)ccc2c1Nc1cc(OC)c(OC)c(OC)c1 | Active | 25 nM | 13 nM | Active | Dose-dependent effect | > 10 µM | 74% | Dose-dependent effect | – | – | – | – | – | – | – | – | – | –
COC(=O)c1oc2cc(OC)ccc2c1Nc1cc(OC)c(OC)c(OC)c1 | Active | 27 nM | 2 nM | Active | Dose-dependent effect | > 10 µM | 83% | Dose-dependent effect | Active | Active | inactive | 20% | inactive | Active | Non-toxic | Active | Active | Active
